The text below walks through data of ChEMBL document CHEMBL2429851, “New synthesis and tritium labeling of a selective ligand for studying high-affinity γ-hydroxybutyrate (GHB) binding sites” (J Med Chem, 2013).

Series [1] deals with MDCK. The experiment in a line: Apparent permeability from basolateral to apical side in MDCK cells expressing MDR1. In kind it is ADME, cell-based, Canis lupus familiaris. The note with it: dog.
In series [2] the test system is MDCK. Put plainly: Apparent permeability from apical to basolateral side in MDCK cells expressing MDR1. In kind it is ADME, cell-based, Canis lupus familiaris. The following applies: dog.
Series [3] is described as follows: Ratio of drug level in brain to plasma in C57 mouse at 10 mg/kg, po after 30 mins by LC-MS/MS analysis. The arrangement: dose 10 mg/kg, route oral. The following applies: read-out: BPR. It counts as ADME, organism-based. The gist of the method:
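Mice dosed orally at 10 mg/kg, a single acute dose. Brain and plasma sampled 30 minutes after dosing, and the brain-to-plasma concentration ratio calculated.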

The nature of series [4]: (§1) Displacement of [3H]-3-hydroxycyclopent-1-enecarboxylic acid from GHB binding site in Sprague-Dawley rat cerebral cortex after 1 hr by scintillation counting analysis. In kind it is tissue-based. In a few lines:
(§2)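 Rat cerebrocortical membranes incubated with 10 nM [3H]-ligand and competitor over a concentration range. Conditions follow the earlier [3H]NCS-382 protocol. Non-specific binding defined with 1 mM GHB. IC50 taken from inhibition curves. Each experiment run in triplicate, with three additional repeats.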
For orientation: Displacement assays read how much labelled ligand stays bound in the presence of the test substance.

The species named for series [5] is Rattus norvegicus. Described as §1. It counts as tissue-based. The gist of the method:
as §2

The species named for series [6] is Rattus norvegicus. The following applies: Sprague-Dawley, Cerebral cortex, at 100 µM.
Series [7] is filed under the species Rattus norvegicus. The note with it: Sprague-Dawley, Cerebral cortex, at 1 mM.
A short description of series [8]: Radiochemical stability of the compound in aqueous solution of gentisic acid by HPLC analysis. In kind it is physicochemical. The note with it: buffer. The gist of the method: (§3)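 [3H]-labelled compound tested for protection against radiolysis in four formulations, including ethanol and aqueous gentisic acid (50 mM), at 1 mCi/mL. Stability followed by HPLC (area%, 245 nm).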

Series [9] can be described thus: Radiochemical stability of the compound in ethanol at 1 mCi/mL by HPLC analysis. In kind it is physicochemical. In a few lines:
as §3

Series [10] in a line: Chemical stability of the compound in Milli-Q water at -30 degC by HPLC analysis. The following applies: buffer. In kind it is physicochemical. In a few lines:
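HPLC purity tracking (area%, 245 nm) of the compound dissolved at 2 mg/mL in MilliQ water (pH 3.5). Stored at −30±2°C and also at room temperature, sampled over time (days to over a year).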

A short description of series [11]: Displacement of [3H]NCS-382 from GHB binding site in Sprague-Dawley rat brain synaptic membranes after 1 hr by scintillation counting analysis. In kind it is cell membranes, Membrane.

Activity calls are given as the source filed them. The rule behind the calls is not given here.

What is called IC50 is the concentration at which inhibition is half-maximal. Higher therefore signals weaker potency in that assay. As a reminder, the pIC50 is the IC50 on a negative log10 scale, so that one unit is a factor of ten. Low readings indicate a large IC50, high ones a small IC50. In the case of `O=C(O)CCCO` [OXYBATE], the permeability result in the series on MDCK [1] is “impermeable”. For the same compound, in the series with MDCK [2], the permeability result is listed as “impermeable”. Also, the Kp at 0.5 h in series [3] is 0.2. In series [4], this compound had a half-inhibitory concentration (IC50) of 1140 nM and a pIC50 of 5.94. Besides, in the series filed under Rattus norvegicus [5], the inhibition result was “Dose-dependent effect”.

`COc1ccc(-c2ccc(=N)n(CCCC(=O)O)n2)cc1`: the inhibition result in the series listed under Rattus norvegicus [6] is “Active”.

As to `NCC(CC(=O)O)c1ccc(Cl)cc1` (stereo not given), the inhibition result in the series listed under Rattus norvegicus [7] was “inactive”.

With `[3H]C1(O)C=C(C(=O)O)CC1` (stereo not given), the Stability entry in series [8] and in series [9] was “Stable” each time.

As for `O=C([O-])C1=CC(O)CC1.[Na+]` (stereo not given), in series [4], the IC50 is 116 nM and the negative-log IC50 (pIC50) was determined as 6.93.

As for `O=C(O)C1=CC(O)CC1` (stereo not given), the inhibition result in the series filed under Rattus norvegicus [5] was “Dose-dependent effect”.

In the case of `O=C(O)C1=CC(O)CC1` (racemic) [listing 1 of 2 here], the inhibition entry in the series filed under Rattus norvegicus [5] is “Dose-dependent effect”.

As for `O=C(O)/C=C1\CCCc2ccccc2C1O` (stereo not given), the permeability entry with MDCK [1] and with MDCK [2] was “impermeable” in each case. Moreover, the Kp at 0.5 h in series [3] was found to be 0.38. Also, in the series listed under Rattus norvegicus [6], the inhibition result was “Active”.

Usually Ki stands for the equilibrium dissociation constant of an inhibitor or competing ligand from its target. With `O=C(O)C1=CC(O)CC1` (racemic) [listing 2 of 2 here], the permeability entry in the series with MDCK [1] and in the series with MDCK [2] was “impermeable” each time. For the same compound, in series [3], the Kp at 0.5 h worked out at 0.37. The IC50 in series [4] was found to be 73 nM. Besides, the pIC50 in series [4] is on record as 7.14. This compound displayed a Stability in [10] of 16 months. For the same compound, the affinity in series [11] corresponds to a Ki of 160 nM.
